Assay results published in ChEMBL document CHEMBL1140547, “Potent oxindole based human beta3 adrenergic receptor agonists” (Bioorg Med Chem Lett, 2007).

Columns and labels:
[1] = target: T1, Beta-3 adrenergic receptor (Homo sapiens, UniProt P13945); test: Agonist activity at human beta-3 adrenergic receptor expressed in CHO cells assessed as cAMP level relative to isoproterenol; format: functional, cell-based
Summary of the method: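 CHO cells expressing human β3 adrenergic receptor; agonism read out as cAMP level. Intrinsic activity taken as the compound's maximal response expressed as percentage of the maximal response to isoproterenol at […]; n = 3.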
Target sequence in this assay (P13945 whole entry, looked up): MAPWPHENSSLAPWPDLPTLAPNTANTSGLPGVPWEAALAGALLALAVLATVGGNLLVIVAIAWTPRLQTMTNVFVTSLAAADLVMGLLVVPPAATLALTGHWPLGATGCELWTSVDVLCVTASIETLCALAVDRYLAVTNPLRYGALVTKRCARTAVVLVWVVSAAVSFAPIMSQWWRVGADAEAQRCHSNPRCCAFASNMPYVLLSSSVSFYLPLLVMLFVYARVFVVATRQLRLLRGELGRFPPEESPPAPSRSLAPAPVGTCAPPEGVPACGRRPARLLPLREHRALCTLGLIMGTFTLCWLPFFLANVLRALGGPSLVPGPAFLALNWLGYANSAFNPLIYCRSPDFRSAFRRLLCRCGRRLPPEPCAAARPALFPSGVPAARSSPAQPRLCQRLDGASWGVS

[2] = target: T1, Beta-3 adrenergic receptor; test: Agonist activity at human beta-3 adrenergic receptor expressed in CHO cells assessed as cAMP level; format: functional, cell-based
Summary of the method: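 cAMP accumulation measured in CHO cells expressing the human β receptor. Intrinsic activity is the compound's maximal response as a percentage of the maximal isoproterenol response.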
Target sequence in this assay (P13945 whole entry): as the sequence (P13945 whole entry, looked up) above

Cardiac atrium = test: Effect on rat atrial tachycardia assessed as increase in heart rate; format: functional
Summary of the method: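 Isolated rat atria were used to score tachycardia. The value is the maximal response, or the response at a single fixed high agonist level when no maximum was reached.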

[3] = target: Beta-1 adrenergic receptor (Homo sapiens, UniProt P08588); test: Agonist activity at human beta-1 adrenergic receptor expressed in CHO cells assessed as cAMP level; format: functional, cell-based
Chain of Beta-1 adrenergic receptor (P08588 whole entry): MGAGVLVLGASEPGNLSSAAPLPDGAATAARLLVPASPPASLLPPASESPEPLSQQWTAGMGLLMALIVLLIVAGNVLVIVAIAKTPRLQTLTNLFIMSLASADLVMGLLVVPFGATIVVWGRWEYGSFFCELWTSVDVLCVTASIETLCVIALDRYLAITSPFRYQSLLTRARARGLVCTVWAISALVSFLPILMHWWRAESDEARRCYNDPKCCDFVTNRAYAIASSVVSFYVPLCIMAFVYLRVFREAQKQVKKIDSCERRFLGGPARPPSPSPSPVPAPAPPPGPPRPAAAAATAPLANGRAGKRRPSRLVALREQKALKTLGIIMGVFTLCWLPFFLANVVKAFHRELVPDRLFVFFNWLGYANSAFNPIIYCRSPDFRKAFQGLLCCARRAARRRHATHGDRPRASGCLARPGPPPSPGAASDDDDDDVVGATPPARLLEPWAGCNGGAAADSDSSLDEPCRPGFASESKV

[4] = target: Beta-2 adrenergic receptor (Homo sapiens, UniProt P07550); test: Agonist activity at human beta-2 adrenergic receptor expressed in CHO cells assessed as cAMP level; format: functional, cell-based
Chain of Beta-2 adrenergic receptor (P07550 whole entry): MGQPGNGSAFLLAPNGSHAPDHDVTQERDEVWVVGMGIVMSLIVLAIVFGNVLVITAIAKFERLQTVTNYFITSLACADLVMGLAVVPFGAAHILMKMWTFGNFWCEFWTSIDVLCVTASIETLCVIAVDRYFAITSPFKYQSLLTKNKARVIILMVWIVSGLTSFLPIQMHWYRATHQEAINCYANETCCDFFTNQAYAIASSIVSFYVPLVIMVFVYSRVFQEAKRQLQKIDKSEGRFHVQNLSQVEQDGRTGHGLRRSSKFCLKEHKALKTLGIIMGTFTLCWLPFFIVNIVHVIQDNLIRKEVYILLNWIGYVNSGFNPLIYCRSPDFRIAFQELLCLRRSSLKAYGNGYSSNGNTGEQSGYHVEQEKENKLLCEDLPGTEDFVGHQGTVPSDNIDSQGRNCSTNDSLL

Rattus norvegicus [5] = test: Increase in energy expenditure in diet induced obese Long Evans rat at 10 mg/kg, po after 20 hrs relative to control; format: functional
Summary of the method: (§1)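 Diet-induced obese Long Evans rats received one oral dose (1 or 10 mg/kg) or vehicle. Indirect calorimetry tracked respiratory quotient over 24 h. RQ reduction and energy expenditure increase were expressed as % versus vehicle over 20 h. Food consumption was recorded in g. Statistical significance was assessed against vehicle.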

Rattus norvegicus [6] = test: Effect on food consumption in diet induced obese Long Evans rat at 10 mg/kg, po; format: functional; summary of the method: as §1
Rattus norvegicus [7] = test: Reduction in respiratory quotient in diet induced obese Long Evans rat at 10 mg/kg, po after 20 hrs relative to control; format: functional; set-up: scale not given: the % may be the effect or the level left; summary of the method: as §1
Rattus norvegicus [8] = test: Effect on food consumption in diet induced obese Long Evans rat at 1 mg/kg, po; format: functional; summary of the method: as §1
Rattus norvegicus [9] = test: Reduction in respiratory quotient in diet induced obese Long Evans rat at 1 mg/kg, po after 20 hrs relative to control; format: functional; set-up: scale not given: the % may be the effect or the level left; summary of the method: as §1
Rattus norvegicus [10] = test: Increase in energy expenditure in diet induced obese Long Evans rat at 1 mg/kg, po after 20 hrs relative to control; format: functional; summary of the method: as §1
[11] = Oral bioavailability in rat […]; format: ADME, organism-based; settings: in vivo
[12] = target: Beta-3 adrenergic receptor (Rattus norvegicus, UniProt P26255); test: Agonist activity at rat beta-3 adrenergic receptor; format: functional
Chain of Beta-3 adrenergic receptor (Rattus norvegicus, UniProt P26255) (P26255 whole entry): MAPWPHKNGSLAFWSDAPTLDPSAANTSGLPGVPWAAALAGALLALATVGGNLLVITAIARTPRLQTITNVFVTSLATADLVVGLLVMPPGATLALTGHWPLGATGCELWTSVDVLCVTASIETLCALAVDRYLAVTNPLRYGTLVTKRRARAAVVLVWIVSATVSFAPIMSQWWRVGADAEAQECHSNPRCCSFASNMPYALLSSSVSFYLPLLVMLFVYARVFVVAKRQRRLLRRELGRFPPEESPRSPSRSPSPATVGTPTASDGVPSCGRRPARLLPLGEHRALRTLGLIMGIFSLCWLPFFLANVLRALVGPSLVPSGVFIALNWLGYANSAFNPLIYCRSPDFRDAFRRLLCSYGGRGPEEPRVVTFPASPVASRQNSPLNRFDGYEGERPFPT

[13] = Oral bioavailability in F344 rat; settings: in vivo

Row | SMILES | Emax [1] | EC50 [2] | Activity (Cardiac atrium) | EC50 [3] | EC50 [4] | Activity (Rattus norvegicus [5]) | Activity (Rattus norvegicus [6]) | Activity (Rattus norvegicus [7]) | Activity (Rattus norvegicus [8]) | Activity (Rattus norvegicus [9]) | Activity (Rattus norvegicus [10]) | bioavailability [11] | EC50 [12] | bioavailability [13]
1 | CC1C(=O)Nc2cccc(OC[C@@H](O)CNC(C)(C)Cc3ccc(Oc4ccc(C(N)=O)cn4)cc3)c21 (stereo not given in full) | 72.6% | 0.012 µM | 10.4% | > 10 µM | > 10 µM | – | – | – | – | – | – | – | – | –
2 | CC(C)(Cc1ccc(Oc2ccc(C(N)=O)cn2)cc1)NC[C@H](O)COc1cccc2c1C1(CCCC1)C(=O)N2 | 66.3% | 0.0106 µM | 8.6% | > 10 µM | > 10 µM | – | – | – | – | – | – | – | – | –
3 | CC(C)(Cc1ccc(Oc2ccc(C(N)=O)cn2)cc1)NC[C@H](O)COc1cccc2c1C1(CC1)C(=O)N2 | 76.8% | 0.0066 µM | 13.2% | 0.0583 µM | 0.0352 µM | – | – | – | – | – | – | – | – | –
4 | CC(C)(Cc1ccc(Oc2ccc(C(N)=O)cn2)cc1)NC[C@H](O)COc1cccc2c1C(C)(C)C(=O)N2 | 67.9% | 0.0052 µM | 9.7% | > 10 µM | > 10 µM | 14% | 11.8 g | 45% | 13.7 g | 31% | 8% | 10% | 0.0065 µM | 10%
5 | CC(C)(Cc1ccc(Oc2ccc(C(N)=O)cn2)cc1)NC[C@H](O)COc1cccc2c1C1(CCCCC1)C(=O)N2 | 41% | 0.0083 µM | 16% | > 10 µM | > 10 µM | – | – | – | – | – | – | – | – | –
6 | CC(C)(Cc1ccc(Oc2ccc(C(N)=O)cn2)cc1)NC[C@H](O)COc1cccc2c1CC(=O)N2 | 50.5% | 0.0244 µM | 19.5% | > 10 µM | > 10 µM | – | – | – | – | – | – | – | – | –
7 | CC(C)C1C(=O)Nc2cccc(OC[C@@H](O)CNC(C)(C)Cc3ccc(Oc4ccc(C(N)=O)cn4)cc3)c21 (stereo not given in full) | 41.7% | 0.0139 µM | – | > 10 µM | > 10 µM | – | – | – | – | – | – | – | – | –
8 | CC(C)CC1C(=O)Nc2cccc(OC[C@@H](O)CNC(C)(C)Cc3ccc(Oc4ccc(C(N)=O)cn4)cc3)c21 (stereo not given in full) | 49.4% | 0.014 µM | – | > 10 µM | > 10 µM | – | – | – | – | – | – | – | – | –
9 | CC(C)(Cc1ccc(Oc2ccc(C(N)=O)cn2)cc1)NC[C@H](O)COc1cccc2c1C1(CCC1)C(=O)N2 | 71.2% | 0.0176 µM | 14.8% | > 10 µM | > 10 µM | – | – | – | – | – | – | – | – | –
10 | CCC1(CC)C(=O)Nc2cccc(OC[C@@H](O)CNC(C)(C)Cc3ccc(Oc4ccc(C(N)=O)cn4)cc3)c21 | 14.2% | 0.0027 µM | 2% | > 10 µM | > 10 µM | – | – | – | – | – | – | – | – | –
11 | CC(C)(Cc1ccc(Oc2ccc(C(N)=O)cn2)cc1)NC[C@H](O)COc1cccc2c1C(Cc1ccccc1)C(=O)N2 (stereo not given in full) | 15.6% | 0.0123 µM | – | > 10 µM | > 10 µM | – | – | – | – | – | – | – | – | –
12 | CC(C)(Cc1ccc(Oc2ccc(C(N)=O)cn2)cc1)NC[C@H](O)COc1cccc2c1C(Cc1ccccc1)(Cc1ccccc1)C(=O)N2 | 48.5% | 0.268 µM | – | > 10 µM | > 10 µM | – | – | – | – | – | – | – | – | –
